Source: ChEMBL document CHEMBL1134294, “A prodrug form of a Plasmodium falciparum glutathione reductase inhibitor conjugated with a 4-anilinoquinoline” (J Med Chem, 2001)
Activity calls are given as the source filed them. The calls are words filed in the database; no cut-off is given here.

What was measured:
[1] = Susceptibility of compound to hydrolysis at 37 degrees C for RPMI-10% human serum; format: ADME; settings: RPMI with 10% human serum
Outline: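 Prodrug (100 μM final, from 1 mM stock in 10% aqueous DMSO) is held in RPMI with 10% human serum at 37 °C and sampled from 0 to 77.5 h. Samples are mixed with EtOH plus internal reference, centrifuged, and the supernatant is analysed by HPLC. Half-life of ester disappearance is the mean of two determinations.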

[2] = target: Glutathione reductase (Plasmodium falciparum K1) (UniProt Q94655); test: Effect on glutathione reductase activity of chloroquine-resistant Plasmodium falciparum K1 in culture after 24 hrs treatment at 150 nM conc; format: functional
Outline: (§1)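 After 24 h exposure of synchronized K1 ring cultures, parasites were saponin-isolated and freeze-thaw extracts prepared. GR activity was assayed at 25 °C with 100 μM NADPH and 100 μM GSSG in 47 mM potassium phosphate, 200 mM KCl, 1 mM EDTA, pH 6.9, following NADPH consumption at 340 nm.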

[3] = target: Glutathione reductase (Plasmodium falciparum K1) (UniProt Q94655); test: Effect on glutathione reductase activity of chloroquine-resistant Plasmodium falciparum K1 in culture after 24 hrs treatment at 30 nM conc; format: functional; outline: as §1
[4] = target: T1, Glutathione S-transferase (Plasmodium falciparum) (UniProt Q8ILQ7); test: Effect on glutathione S-transferase (GST) activity of chloroquine-resistant Plasmodium falciparum K1 in culture after 24 hrs treatment at 500 nM conc; format: functional
T1 sequence (whole entry): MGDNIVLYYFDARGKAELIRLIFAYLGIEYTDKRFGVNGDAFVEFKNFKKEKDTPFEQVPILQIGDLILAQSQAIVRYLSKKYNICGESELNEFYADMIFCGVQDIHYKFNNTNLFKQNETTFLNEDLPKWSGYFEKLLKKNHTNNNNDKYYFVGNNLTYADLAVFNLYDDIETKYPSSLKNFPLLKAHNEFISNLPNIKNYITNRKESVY
Outline: (§2)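 K1 ring-stage cultures (sorbitol-synchronized, 5% hematocrit, 3.7% parasitemia) treated 24 h. Parasites were released with 0.02% saponin (10 min, 37 °C), freeze-thawed three times and the supernatant assayed. GST activity was read spectrophotometrically at 340 nm with 0.5 mM CDNB and 1 mM GSH in 100 mM potassium phosphate, 1 mM EDTA, pH 6.5. Reported as mU/mg protein.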

[5] = test system: Plasmodium falciparum; test: In vitro efficacy for chloroquine-sensitive Plasmodium falciparum D6; settings: read-out: ED50 (the source's name)
[6] = target: T1, Glutathione S-transferase (Plasmodium falciparum); test: Effect on glutathione S-transferase (GST) activity of chloroquine-resistant Plasmodium falciparum K1 in culture after 24 hrs treatment at 30 nM conc; format: functional; outline: as §2
[7] = test system: Plasmodium falciparum; test: Effect on protein of chloroquine-resistant Plasmodium falciparum K1 culture after 24 hrs at 150 nM; format: functional
Outline: (§3)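 Synchronized K1 ring cultures were treated 24 h, then saponin-isolated and freeze-thawed. Extract was diluted in 150 mM KH2PO4, pH 8.0, and nucleic acid and protein were estimated from absorbance at 260 and 280 nm. Protein was also measured by dye-binding assay with BSA standard.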

[8] = test system: Mus musculus; test: Percentage of parasitaemia on day 18 in mice infected with Plasmodium berghei (ip, 40 mg/kg); format: functional
Outline: (§4)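 Female Swiss CD-1 mice (four-week-old, 20–25 g, three per group) are infected ip with about 10⁷ P. berghei ANKA 65 parasitized erythrocytes from a donor. On the day of infection they receive 40 mg/kg orally in 100% DMSO, then daily ip for 4 days. Parasitemia is counted daily. Controls get DMSO only.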

[9] = test system: Plasmodium falciparum; test: Effect on glutathione reductase activity of chloroquine-resistant Plasmodium falciparum K1 culture after 24 hrs at 500 nM; format: functional; outline: as §1
[10] = test system: Plasmodium falciparum; test: In vitro efficacy for chloroquine-sensitive Plasmodium falciparum F32; settings: read-out: ED50 (the source's name)
[11] = test system: Plasmodium falciparum; test: Effect on nucleic acid of chloroquine-resistant Plasmodium falciparum K1 culture after 24 hrs at 30 nM; format: functional; outline: as §3
[12] = test system: Plasmodium falciparum; test: In vitro efficacy for chloroquine-resistant Plasmodium falciparum K1; format: functional; settings: read-out: ED50 (the source's name)
Outline: (§5)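 Asynchronous cultures in human erythrocytes (0.5% parasitemia, 1% hematocrit) received serially diluted drug, DMSO ≤0.1%. After 24 h at 37 °C, 0.5 μCi [3H]hypoxanthine was added and incubation continued another 24 h. Growth inhibition was taken versus drug-free control, ED50 read from the concentration–response curve, and reported as mean of ≥3 independent experiments.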

[13] = test system: Plasmodium falciparum; test: Effect on glutathione content of chloroquine-resistant Plasmodium falciparum K1 culture after 24 hrs at 30 nM; format: functional
Outline: (§6)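 Sorbitol-synchronized K1 rings (5% hematocrit, 3.7% parasitemia) exposed 24 h, then saponin-lysed and freeze-thawed. Extract (40 μL) was deproteinized with 2 volumes of 5% sulfosalicylic acid. Total glutathione was measured by GR-coupled DTNB-GSH recycling against a GSH standard curve. Expressed as nmol/mg protein.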

[14] = test system: Plasmodium falciparum; test: In vitro efficacy for chloroquine-resistant Plasmodium falciparum W2; format: functional; settings: read-out: ED50 (the source's name); outline: as §5
[15] = test system: Plasmodium falciparum; test: Effect on nucleic acid of chloroquine-resistant Plasmodium falciparum K1 culture after 24 hrs at 150 nM; format: functional; outline: as §3
[16] = test system: Plasmodium falciparum; test: Effect on protein of chloroquine-resistant Plasmodium falciparum K1 culture after 24 hrs at 30 nM; format: functional; outline: as §3
[17] = test system: Mus musculus; test: Percentage of parasitaemia on day 4 in mice infected with Plasmodium berghei (ip, 40 mg/kg); format: functional; outline: as §4
[18] = test system: Plasmodium falciparum; test: Effective dose against chloroquine-resistant Plasmodium falciparum FcB1R; format: functional; outline: as §5
[19] = Susceptibility of compound to hydrolysis at 37 degrees C at pH 5.0 acetate medium; format: ADME
Outline: (§7)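 Prodrug (100 μM final, from 1 mM stock in 10% aqueous DMSO) is incubated at 37 °C in pH 7.4 phosphate buffer (150 mM NaCl, 4 mM NaH₂PO₄, 25 mM NaHCO₃) or pH 5.0 acetate (150 mM NaCl, 10 mM NaOAc). Half-life of ester disappearance is found by HPLC as the mean of two determinations.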

[20] = test system: Plasmodium falciparum; test: Effect on protein of chloroquine-resistant Plasmodium falciparum K1 culture after 24 hrs at 500 nM; format: functional; outline: as §3
[21] = test system: Plasmodium falciparum; test: Effect on glutathione content of chloroquine-resistant Plasmodium falciparum K1 culture after 24 hrs at 500 nM; format: functional; outline: as §6
[22] = test system: Mus musculus; test: Percentage of parasitaemia on day 11 in mice infected with Plasmodium berghei (ip, 40 mg/kg); format: functional; outline: as §4
[23] = test system: Plasmodium falciparum; test: Effect on nucleic acid of chloroquine-resistant Plasmodium falciparum K1 culture after 24 hrs at 500 nM; format: functional; outline: as §3
[24] = test system: Mus musculus; test: Percentage excess MST, when used as the chlorohydrate in mice infected with Plasmodium berghei (i.p., 40 mg/kg); format: functional; settings: route intraperitoneal
Outline: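 Female Swiss CD-1 mice (four weeks, 20–25 g), three per group, were infected ip with about 10^7 P. berghei ANKA parasitized erythrocytes. Dosing was 40 mg/kg in 100% DMSO, given orally at infection, then ip over the following 4 days. Parasitemia was counted daily. Activity was scored as percentage excess mean survival time over DMSO-treated infected controls.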

[25] = test system: Plasmodium falciparum; test: Effect on glutathione content of chloroquine-resistant Plasmodium falciparum K1 culture after 24 hrs at 150 nM; format: functional; outline: as §6
[26] = Susceptibility of compound to hydrolysis at 37 degrees C at pH 7.4 phosphate buffer; format: ADME; outline: as §7
[27] = test system: Plasmodium falciparum; test: In vitro efficacy for chloroquine-resistant Plasmodium falciparum FcB1; format: functional; settings: read-out: ED50 (the source's name); outline: as §5
[28] = test system: Plasmodium falciparum; test: In vitro efficacy for chloroquine-sensitive Plasmodium falciparum Thai strain; settings: read-out: ED50 (the source's name)
[29] = target: T1, Glutathione S-transferase (Plasmodium falciparum); test: Effect on glutathione S-transferase (GST) activity of chloroquine-resistant Plasmodium falciparum K1 in culture after 24 hrs treatment at 150 nM conc; format: functional; outline: as §2
[30] = target: Glutathione reductase (Plasmodium falciparum 3D7) (UniProt O15770); test: In vitro inhibition of Plasmodium falciparum Glutathione Reductase; Not active; settings: Plasmodium falciparum FcB1
Outline: (§8)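 Recombinant purified GR (about 5 mU/ml) with 100 μM NADPH in 47 mM potassium phosphate, 200 mM KCl, 1 mM EDTA, pH 6.9, at 25 °C. Enzyme, NADPH and inhibitor are premixed and the reaction is started with 100 μM GSSG. NADPH loss is read at 340 nm. IC50 is taken from increasing inhibitor concentrations in 1% final DMSO, run in duplicate.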

[31] = target: T2, Glutathione reductase, mitochondrial (Homo sapiens) (UniProt P00390); test: In vitro inhibition of human Glutathione Reductase; Not active; outline: as §8
T2 sequence (whole entry): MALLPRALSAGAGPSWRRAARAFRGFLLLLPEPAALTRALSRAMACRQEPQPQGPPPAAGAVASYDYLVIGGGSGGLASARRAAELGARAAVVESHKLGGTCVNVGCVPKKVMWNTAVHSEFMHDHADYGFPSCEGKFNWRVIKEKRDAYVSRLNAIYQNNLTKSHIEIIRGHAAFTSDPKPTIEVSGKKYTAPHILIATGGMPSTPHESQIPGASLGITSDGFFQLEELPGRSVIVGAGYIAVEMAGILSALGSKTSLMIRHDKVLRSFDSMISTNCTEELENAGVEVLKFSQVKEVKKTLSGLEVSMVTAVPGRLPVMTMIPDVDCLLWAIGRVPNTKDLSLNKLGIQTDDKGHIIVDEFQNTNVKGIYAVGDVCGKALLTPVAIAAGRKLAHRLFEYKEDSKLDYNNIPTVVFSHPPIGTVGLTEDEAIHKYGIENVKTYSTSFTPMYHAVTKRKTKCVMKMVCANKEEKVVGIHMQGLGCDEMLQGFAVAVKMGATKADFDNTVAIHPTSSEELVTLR

[32] = target: T2, Glutathione reductase, mitochondrial (Homo sapiens); test: Competitive inhibition of human Glutathione Reductase
[33] = target: Glutathione reductase (Plasmodium falciparum 3D7) (UniProt O15770); test: Competitive inhibition of Plasmodium falciparum Glutathione Reductase; settings: Plasmodium falciparum FcB1
[34] = target: T3, Glutathione reductase, mitochondrial (Homo sapiens, UniProt P00390); test: In vitro inhibition of human Glutathione Reductase; outline: as §8
T3 sequence (P00390 whole entry): T2 sequence (whole entry)

[35] = target: Glutathione reductase (Plasmodium falciparum 3D7, UniProt O15770); test: In vitro inhibition of Plasmodium falciparum Glutathione Reductase; parameters: species or system FcB1; outline: as §8
[36] = read-out: ED50 (the source's name)

Sequence of Glutathione reductase (Plasmodium falciparum 3D7) (O15770 whole entry): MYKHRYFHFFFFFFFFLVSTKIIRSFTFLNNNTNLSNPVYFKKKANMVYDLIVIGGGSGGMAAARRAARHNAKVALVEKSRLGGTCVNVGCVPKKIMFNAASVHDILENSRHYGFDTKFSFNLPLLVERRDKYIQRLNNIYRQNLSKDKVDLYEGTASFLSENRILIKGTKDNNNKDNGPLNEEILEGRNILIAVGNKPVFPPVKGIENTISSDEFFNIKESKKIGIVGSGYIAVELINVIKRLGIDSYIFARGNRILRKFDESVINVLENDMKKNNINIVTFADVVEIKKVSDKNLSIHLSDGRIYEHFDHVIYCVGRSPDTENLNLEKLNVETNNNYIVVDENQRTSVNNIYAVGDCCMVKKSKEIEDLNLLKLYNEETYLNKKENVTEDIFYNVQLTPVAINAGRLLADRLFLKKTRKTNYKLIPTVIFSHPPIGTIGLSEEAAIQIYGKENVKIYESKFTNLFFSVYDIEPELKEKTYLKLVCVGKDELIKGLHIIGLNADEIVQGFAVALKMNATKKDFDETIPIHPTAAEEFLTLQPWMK
Sequence of Glutathione reductase (Plasmodium falciparum K1) (Q94655 whole entry): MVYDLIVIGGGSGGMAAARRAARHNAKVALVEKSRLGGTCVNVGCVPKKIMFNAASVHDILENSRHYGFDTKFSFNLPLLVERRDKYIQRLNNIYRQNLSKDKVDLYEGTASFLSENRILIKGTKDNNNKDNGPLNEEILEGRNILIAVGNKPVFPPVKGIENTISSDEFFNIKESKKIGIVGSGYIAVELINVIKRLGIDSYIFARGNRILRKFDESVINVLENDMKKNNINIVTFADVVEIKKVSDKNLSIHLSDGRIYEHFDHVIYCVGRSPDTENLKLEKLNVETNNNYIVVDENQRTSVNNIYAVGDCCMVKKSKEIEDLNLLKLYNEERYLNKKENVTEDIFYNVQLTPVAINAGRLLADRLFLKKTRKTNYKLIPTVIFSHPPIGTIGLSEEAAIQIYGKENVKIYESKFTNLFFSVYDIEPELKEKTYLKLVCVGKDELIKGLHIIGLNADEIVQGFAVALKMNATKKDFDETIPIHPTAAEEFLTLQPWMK
Sequence of Glutathione reductase (O15770 whole entry): as the sequence (O15770 whole entry) above

`CC1=C(CCCCCC(=O)OCc2cc(NC(=O)CN3CCCCC3)cc(Nc3ccnc4cc(Cl)ccc34)c2)C(=O)c2ccccc2C1=O` gave a half-life [1] of over 80 h, a GR activity [2] of 8 mU mg-1 and a GR activity [3] of 30 mU mg-1. The GST activity [4] was 9.5 mU mg-1, the EC50 [5] was 27.7 nM and the GST activity [6] was 3.7 mU mg-1. The Protein [7] was 0.6 mg/mL, the Parasitaemia [8] was 48% and the GR activity [9] was 6 mU mg-1. It also gave an EC50 [10] of 25.8 nM, a Nucleic acids [11] of 89 ng/mg and an EC50 [12] of 29.3 nM. For the same compound, the Glutathione [13] was 14.8 nM/mg, the EC50 [14] was 26.4 nM and the Nucleic acids [15] was 79 ng/mg. For the same compound, the Protein [16] was 1.1 mg/mL, the Parasitaemia [17] was under 0.1% and the EC50 ([18]; read-out: ED50) was 23.1 nM. For the same compound, the half-life [19] was over 80 h, the Protein [20] was 0.4 mg/mL and the Glutathione [21] was under 1 nM/mg. For the same compound, the Parasitaemia [22] was 9%, the Nucleic acids [23] was 81 ng/mg and the “Excess MST” value [24] was 178%. For the same compound, the Glutathione [25] was under 1 nM/mg, the half-life [26] was over 80 h and the EC50 [27] was 23.1 nM. For the same compound, the EC50 [28] was 36.5 nM and the GST activity [29] was 4.3 mU mg-1.
For `CC1=C(CCCCCC(=O)OCOC(=O)C(C)(C)C)C(=O)c2ccccc2C1=O`, the NA [30] was “inactive”, the NA [31] was “inactive” and the EC50 [18, 36] was 24100 nM. It also gave a half-life [19] of 1 h and a half-life [26] of 2 h.
In the case of `CCCC(=O)OCOC(=O)CCCCCC1=C(C)C(=O)c2ccccc2C1=O`, the NA [30] is reported as “inactive”, the NA [31] is reported as “inactive” and the EC50 [18, 36] is reported as 22400 nM. For the same compound, the half-life [19] was 0.5 h and the half-life [26] was 1 h.
For `CC1=C(CCCCC(=O)O)C(=O)c2c(O)cccc2C1=O`, the Ki.c [32] was 1100 nM, the Ki.c [33] was 2400 nM and the IC50 [34] was 1000 nM. For the same compound, the IC50 [35] was 2500 nM and the EC50 [18, 36] was 7700 nM.
